We go through three molecules from paper PMC5651194 (Cellular signalling, 2017).

The structures appear in SMILES notation. A value given as a limit tells only on which side of the number the result lay.

One assay has as its system CLL cells. In words: CLL apoptosis assay. The class given is cell-based, human. The conditions noted are these: 20μM, 48 h, median and standard deviation of three assays. The gist of the method: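 PBMC from heparinized blood of CLL patients, isolated on Histopaque 1077 and washed. Plated at 1 million cells/well in RPMI 1640 with 10% FBS, 20 mM L-glutamine and penicillin/streptomycin. Exposed to 20μM test compound or vehicle for 48 h at 37°C, 5% CO2. Harvested, stained 10 min at 37°C with Hoechst 33342 (0.25 μg/mL final), then analysed by flow cytometry.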

For the next assay, the system named is PDE7A. The conditions noted are these: cited from earlier work.
Assay [1] relates to PDE7B. The conditions noted are these: cited from earlier work.
Another assay has as its target Human PDE4D2 (Homo sapiens, UniProt Q08499). In words: In vitro PDE assay. Format: biochemical. An outline of the steps:
(§1)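 Radiolabelled cAMP hydrolysis with cAMP substrate at 40nM. Reactions stopped in linear phase with 0.2 M ZnSO4, hydrolysis limited to ~50% conversion. 5′-AMP precipitated with 0.25 N Ba(OH)2 and pelleted by centrifugation for 15 min. Supernatant radioactivity counted by scintillation.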

The target in another assay is murine PDE4A1 (Mus musculus, UniProt O89084). Briefly: Yeast-based HTS. Format: cell-based. The conditions noted are these: duplicate plates, OD600 after 48 h. The gist of the method: (§2)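 S. pombe gpa2Δ strains carrying the PKA-repressed fbp1-ura4+ reporter, with the PDE replacing endogenous Cgs2, grown in 5FOA medium. Compounds from 5 mg/mL stocks were pinned in. OD600 read after 48 h at 30°C. Run on duplicate plates; composite Z = replicate Z-score vector scaled by cosine correlation with the diagonal. Controls: 0.2% DMSO (negative), 5 mM cAMP (positive).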

The target of the next assay is human PDE11A4 (Homo sapiens, UniProt Q9HCR9). In words: In vitro PDE assay. Format: biochemical. The gist of the method: (§3)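 Recombinant PDE (human PDE1C, PDE3B, PDE5A1, PDE8A, PDE9A2, PDE10A1, PDE11A4; rat PDE2A) incubated with radiolabelled cyclic nucleotide substrate. Stopped in linear phase with 0.2 M ZnSO4, hydrolysis ≤~50%. 5′-nucleotide precipitated with 0.25 N Ba(OH)2 and spun down for 15 min. Supernatant radioactivity measured by scintillation counting.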

The target in the next assay is human PDE3B (Homo sapiens, UniProt Q13370). In words: In vitro PDE assay. The class given is biochemical. An outline of the steps: as §3
For the next assay, the target named is human PDE10A1 (Homo sapiens, UniProt Q9Y233). In words: In vitro PDE assay. Format: biochemical. An outline of the steps: as §3
Assay [2] has as its target PDE7B (Homo sapiens, UniProt Q9NP56). In words: In vitro PDE assay. Format: biochemical.
Another assay deals with murine PDE4B3 (Mus musculus, UniProt Q8VBU5). Briefly: Yeast-based HTS. The conditions noted are these: duplicate plates, OD600 after 48 h. The class given is cell-based. An outline of the steps:
as §2

The test system of the next assay is PDE8A. The settings on record: not a hit; cited from earlier work.
For a further assay, the target named is rat PDE4A5 (Rattus norvegicus, UniProt P54748). In words: Yeast-based HTS. The class given is cell-based. The conditions noted are these: duplicate plates, OD600 after 48 h. The gist of the method: as §2
For another assay, the target named is human PDE7A (Homo sapiens, UniProt Q13946). Briefly: In vitro PDE assay. Format: biochemical. An outline of the steps:
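Human PDE7 enzymes (PDE7A recombinant) assayed with 10nM cAMP substrate. Stopped during linear phase with 0.2 M ZnSO4, conversion kept near 50%. Product 5′-AMP removed by 0.25 N Ba(OH)2 precipitation and 15 min centrifugation. Remaining supernatant radioactivity read in scintillation fluid.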

Another assay deals with human PDE7A1 (Homo sapiens, UniProt Q13946). In words: Yeast-based HTS. The class given is cell-based. The conditions noted are these: duplicate plates, OD600 after 48 h. The gist of the method:
as §2

A further assay concerns the target Human PDE4B2 (Homo sapiens, UniProt Q07343). In words: In vitro PDE assay. Format: biochemical.
A further assay deals with rat PDE2A (Rattus norvegicus, UniProt Q01062). Briefly: In vitro PDE assay. The class given is biochemical. An outline of the steps:
as §3

A further assay has as its target human PDE5A1 (Homo sapiens, UniProt O76074). In words: In vitro PDE assay. Format: biochemical. The gist of the method:
as §3

Assay [3] has as its target mutant PDE4B2^T407A catalytic domain (Homo sapiens, UniProt Q07343, T579A). In words: In vitro enzyme assay, catalytic domain purified from E. coli. Format: biochemical.
The next assay deals with Human PDE4A10 (Homo sapiens, UniProt P27815). In words: In vitro PDE assay. The class given is biochemical. The gist of the method:
as §1

Assay [4] deals with TNFα production by LPS-stimulated macrophage (U937 cells). In words: TNFα assay. Format: cell-based. The conditions noted are these: 20μM.
Assay [5] deals with yeast strains that express human PDE4A1, PDE4B2, PDE4D3, PDE7A1 or PDE7B1. Briefly: 5FOA growth assay, dose response. Format: cell-based. The conditions noted are these: dose response 0.05 μM to 50 μM.
The target in a further assay is human PDE1C (Homo sapiens, UniProt Q14123). Briefly: In vitro PDE assay. Format: biochemical. The gist of the method:
as §3

The subject of another assay is PDE11A. The settings on record: very weak hit; cited from earlier work.
The test system of assay [6] is PDE4 and PDE7 relative to PDE2A and PDE11A. Briefly: Selectivity from in vitro PDE assays. The class given is biochemical.
A further assay concerns the target human PDE9A2 (Homo sapiens, UniProt O76083). Briefly: In vitro PDE assay. Format: biochemical. The gist of the method:
as §3

The subject of assay [7] is S. pombe strain that expresses Git2 adenylyl cyclase and human PDE4B2. Briefly: Stationary phase viability of yeast. The class given is cell-based. The settings on record: 10μM BC54, three days in stationary phase. An outline of the steps: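 S. pombe CHP1346 (git2+ cgs2-2) transformants expressing PDE4B2 or no PDE, plus CHP1207 (git2Δ cgs2-2) with PDE4B2. Grown to stationary phase for three days in EMM-leucine ± 10μM test compound. Diluted 100-fold in YES, then four 10-fold serial dilutions. Spotted onto YES, grown at 30°C and photographed.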

For assay [8], the system named is IL-2 production by PMA-PHA stimulated Jurkat T cells. In words: IL-2 assay. The class given is cell-based. The settings on record: 20μM.
Another assay concerns the target human PDE8A (Homo sapiens, UniProt O60658). Briefly: In vitro PDE assay. The class given is biochemical. An outline of the steps: as §3

Chain of rat PDE2A (Q01062 whole entry): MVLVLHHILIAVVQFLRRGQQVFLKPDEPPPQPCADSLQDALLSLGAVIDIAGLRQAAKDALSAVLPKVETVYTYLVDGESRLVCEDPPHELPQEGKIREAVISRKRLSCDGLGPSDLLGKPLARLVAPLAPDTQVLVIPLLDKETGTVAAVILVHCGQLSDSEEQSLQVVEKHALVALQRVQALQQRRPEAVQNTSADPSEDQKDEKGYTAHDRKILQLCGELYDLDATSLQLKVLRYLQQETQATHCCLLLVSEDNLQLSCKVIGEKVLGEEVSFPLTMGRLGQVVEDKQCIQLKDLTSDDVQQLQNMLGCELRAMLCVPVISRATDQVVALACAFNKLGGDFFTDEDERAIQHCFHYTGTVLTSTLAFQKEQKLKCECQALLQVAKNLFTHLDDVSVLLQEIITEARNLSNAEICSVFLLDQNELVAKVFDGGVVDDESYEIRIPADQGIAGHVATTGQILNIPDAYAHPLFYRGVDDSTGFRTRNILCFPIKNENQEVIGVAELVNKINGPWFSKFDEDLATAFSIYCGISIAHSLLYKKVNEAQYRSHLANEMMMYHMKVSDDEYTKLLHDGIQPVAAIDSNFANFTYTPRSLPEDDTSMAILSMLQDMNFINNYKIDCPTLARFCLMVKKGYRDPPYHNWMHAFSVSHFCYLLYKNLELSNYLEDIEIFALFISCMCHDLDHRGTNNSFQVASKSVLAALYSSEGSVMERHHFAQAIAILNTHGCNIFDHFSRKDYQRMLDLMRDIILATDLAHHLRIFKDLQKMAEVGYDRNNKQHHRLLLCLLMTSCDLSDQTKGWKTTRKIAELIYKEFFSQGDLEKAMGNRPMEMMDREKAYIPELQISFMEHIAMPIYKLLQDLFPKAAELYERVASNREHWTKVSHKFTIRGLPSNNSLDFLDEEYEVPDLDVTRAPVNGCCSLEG
Chain of human PDE9A2 (O76083 1-533 isoform O76083-2): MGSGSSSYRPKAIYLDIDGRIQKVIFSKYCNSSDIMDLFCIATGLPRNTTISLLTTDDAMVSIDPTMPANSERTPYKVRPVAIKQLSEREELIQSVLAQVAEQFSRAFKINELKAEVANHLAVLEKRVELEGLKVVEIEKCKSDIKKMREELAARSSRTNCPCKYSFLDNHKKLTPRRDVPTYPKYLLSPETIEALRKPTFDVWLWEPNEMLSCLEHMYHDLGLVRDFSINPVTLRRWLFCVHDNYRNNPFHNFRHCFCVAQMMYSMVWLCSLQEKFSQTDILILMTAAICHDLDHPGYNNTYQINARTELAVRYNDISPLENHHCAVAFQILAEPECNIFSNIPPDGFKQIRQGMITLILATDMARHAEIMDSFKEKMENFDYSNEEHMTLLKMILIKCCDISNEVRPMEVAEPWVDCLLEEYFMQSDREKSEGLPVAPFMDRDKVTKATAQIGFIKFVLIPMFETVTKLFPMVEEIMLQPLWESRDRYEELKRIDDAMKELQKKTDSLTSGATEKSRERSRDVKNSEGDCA
Chain of human PDE8A (O60658 whole entry): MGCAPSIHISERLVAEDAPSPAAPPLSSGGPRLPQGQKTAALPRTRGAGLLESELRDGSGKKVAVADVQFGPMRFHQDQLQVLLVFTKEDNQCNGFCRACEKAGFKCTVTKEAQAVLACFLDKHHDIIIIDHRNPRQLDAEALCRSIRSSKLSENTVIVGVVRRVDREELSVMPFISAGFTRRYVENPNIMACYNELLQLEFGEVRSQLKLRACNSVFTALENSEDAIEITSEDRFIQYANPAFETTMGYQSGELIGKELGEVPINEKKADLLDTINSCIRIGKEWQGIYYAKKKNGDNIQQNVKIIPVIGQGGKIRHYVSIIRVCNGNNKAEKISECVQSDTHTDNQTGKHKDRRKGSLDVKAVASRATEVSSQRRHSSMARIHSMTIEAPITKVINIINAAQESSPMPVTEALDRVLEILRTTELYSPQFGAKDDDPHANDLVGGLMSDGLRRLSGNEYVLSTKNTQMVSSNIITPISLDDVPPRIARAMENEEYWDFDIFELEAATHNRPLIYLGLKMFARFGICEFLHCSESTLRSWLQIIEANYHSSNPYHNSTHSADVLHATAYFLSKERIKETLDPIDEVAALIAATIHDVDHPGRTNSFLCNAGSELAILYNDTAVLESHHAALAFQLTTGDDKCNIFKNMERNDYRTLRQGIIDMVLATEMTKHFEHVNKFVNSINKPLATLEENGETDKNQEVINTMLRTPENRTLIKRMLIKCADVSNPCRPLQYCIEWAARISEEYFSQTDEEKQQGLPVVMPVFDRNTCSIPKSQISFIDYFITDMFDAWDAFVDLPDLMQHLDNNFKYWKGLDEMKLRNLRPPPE
Chain of mutant PDE4B2^T407A catalytic domain (Q07343 324-659 T579A): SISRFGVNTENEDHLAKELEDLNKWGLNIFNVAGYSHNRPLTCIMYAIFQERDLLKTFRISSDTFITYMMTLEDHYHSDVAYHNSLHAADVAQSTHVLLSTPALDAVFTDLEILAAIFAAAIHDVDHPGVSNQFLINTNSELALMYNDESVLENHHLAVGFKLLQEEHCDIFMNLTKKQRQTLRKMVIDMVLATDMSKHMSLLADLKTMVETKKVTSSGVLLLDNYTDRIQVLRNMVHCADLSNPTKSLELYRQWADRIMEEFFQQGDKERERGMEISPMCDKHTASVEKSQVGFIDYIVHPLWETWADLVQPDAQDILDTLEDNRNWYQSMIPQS
Chain of human PDE1C (Q14123 whole entry): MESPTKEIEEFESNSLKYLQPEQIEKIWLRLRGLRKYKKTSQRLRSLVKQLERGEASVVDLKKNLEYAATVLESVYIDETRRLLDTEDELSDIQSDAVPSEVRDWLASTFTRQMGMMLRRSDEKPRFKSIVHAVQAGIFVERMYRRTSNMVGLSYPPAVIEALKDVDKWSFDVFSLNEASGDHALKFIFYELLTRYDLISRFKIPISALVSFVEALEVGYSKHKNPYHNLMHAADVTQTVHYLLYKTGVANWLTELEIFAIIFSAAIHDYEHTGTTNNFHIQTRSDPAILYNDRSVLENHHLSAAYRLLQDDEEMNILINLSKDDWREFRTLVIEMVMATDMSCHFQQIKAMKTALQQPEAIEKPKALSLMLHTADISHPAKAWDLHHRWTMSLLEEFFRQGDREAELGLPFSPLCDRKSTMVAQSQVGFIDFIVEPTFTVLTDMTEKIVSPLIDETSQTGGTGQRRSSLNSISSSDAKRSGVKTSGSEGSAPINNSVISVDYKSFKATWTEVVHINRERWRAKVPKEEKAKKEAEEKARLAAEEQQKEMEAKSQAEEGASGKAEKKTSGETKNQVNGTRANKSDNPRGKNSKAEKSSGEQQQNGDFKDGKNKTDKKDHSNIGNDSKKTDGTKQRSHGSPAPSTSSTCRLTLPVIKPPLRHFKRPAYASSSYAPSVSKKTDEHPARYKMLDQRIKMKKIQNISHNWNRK
Chain of murine PDE4A1 (O89084 1-610 isoform O89084-2): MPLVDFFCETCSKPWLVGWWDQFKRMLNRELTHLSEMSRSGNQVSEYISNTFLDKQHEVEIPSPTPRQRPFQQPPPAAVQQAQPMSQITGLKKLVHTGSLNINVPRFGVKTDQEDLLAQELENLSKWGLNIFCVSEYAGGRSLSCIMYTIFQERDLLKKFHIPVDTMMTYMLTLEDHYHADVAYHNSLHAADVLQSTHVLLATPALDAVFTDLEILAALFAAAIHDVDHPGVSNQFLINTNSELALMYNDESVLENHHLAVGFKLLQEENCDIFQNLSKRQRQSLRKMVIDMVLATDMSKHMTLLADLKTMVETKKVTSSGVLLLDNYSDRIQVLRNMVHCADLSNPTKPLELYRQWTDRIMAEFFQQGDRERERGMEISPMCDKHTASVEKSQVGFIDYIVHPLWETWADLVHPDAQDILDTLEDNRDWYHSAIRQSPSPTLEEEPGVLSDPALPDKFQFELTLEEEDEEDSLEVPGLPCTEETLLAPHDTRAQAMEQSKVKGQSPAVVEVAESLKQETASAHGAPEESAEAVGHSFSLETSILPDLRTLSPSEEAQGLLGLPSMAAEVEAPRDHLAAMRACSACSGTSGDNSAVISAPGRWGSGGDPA
Chain of rat PDE4A5 (P54748 whole entry): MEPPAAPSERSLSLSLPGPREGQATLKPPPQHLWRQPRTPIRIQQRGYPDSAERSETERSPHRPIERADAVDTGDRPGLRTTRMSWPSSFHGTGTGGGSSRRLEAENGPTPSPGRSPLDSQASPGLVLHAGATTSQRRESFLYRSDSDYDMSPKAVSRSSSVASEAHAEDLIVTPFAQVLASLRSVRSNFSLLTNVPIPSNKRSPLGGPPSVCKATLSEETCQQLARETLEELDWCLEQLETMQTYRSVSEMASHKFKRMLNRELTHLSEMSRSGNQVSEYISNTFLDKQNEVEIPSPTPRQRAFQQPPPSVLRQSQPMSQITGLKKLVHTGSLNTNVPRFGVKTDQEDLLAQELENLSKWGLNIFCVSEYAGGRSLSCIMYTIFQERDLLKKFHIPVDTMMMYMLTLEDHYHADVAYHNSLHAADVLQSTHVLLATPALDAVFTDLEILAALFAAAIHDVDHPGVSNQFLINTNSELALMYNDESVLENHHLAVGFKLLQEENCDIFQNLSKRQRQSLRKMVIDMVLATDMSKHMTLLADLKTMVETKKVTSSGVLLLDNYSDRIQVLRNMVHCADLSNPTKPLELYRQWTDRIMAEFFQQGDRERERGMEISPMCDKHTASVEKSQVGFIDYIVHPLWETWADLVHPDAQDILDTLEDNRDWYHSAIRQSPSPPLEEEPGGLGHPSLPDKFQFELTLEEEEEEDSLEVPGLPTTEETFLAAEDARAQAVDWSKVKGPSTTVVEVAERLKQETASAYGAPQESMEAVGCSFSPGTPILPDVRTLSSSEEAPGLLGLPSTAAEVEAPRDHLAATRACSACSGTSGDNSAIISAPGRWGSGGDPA
Chain of Human PDE4B2 (Q07343 324-659): as the sequence (Q07343 324-659 T579A) above, with A256T counted along it

For `COc1ccc(C2CNC(=O)C2)cc1OC1CCCC1` (stereo not drawn) [rolipram], the CLL apoptosis in the assay on CLL cells (Patient 1) is listed as 76.7±0.76; in the assay with CLL cells (Patient 2), 35.6±0.7; in the assay with CLL cells (Patient 3), 20.3±2.18.

By IC50 is commonly meant the concentration that inhibits the measured activity by half. Regarding `Cc1ccc([N+](=O)[O-])cc1S(=O)(=O)N(C)C` [BRL50481, 3-(N,N-dimethylsulfonamido)-4-methyl-nitrobenzene], the IC50 in the assay with PDE7A is 150 nM; with PDE7B [1], 12100 nM. Moreover, the CLL apoptosis was determined as 52.5±0.78 in the assay with CLL cells (Patient 1), 26.3±1.02 in the assay with CLL cells (Patient 2) and 5.1±0.72 with CLL cells (Patient 3).

Take `CCOC(=O)c1cc2c(=O)n3ccccc3nc2n(C2CCCCC2)/c1=N\C(C)=O` [BC54, ethyl (2Z)-2-(acetylimino)-1-cyclohexyl-5-oxo-1,5-dihydro-2H-dipyrido[1,2-a:2′,3′-d] pyrimidine-3-carboxylate]: the IC50 against Human PDE4D2 is 50 to 110 nM; on human PDE11A4, roughly 3000 nM; on human PDE3B, greater than 10000 nM; against human PDE10A1, greater than 10000 nM; against PDE7B [2], 140 nM; against human PDE7A, 140 nM. The 50% inhibitory concentration (IC50) on Human PDE4B2 was 50 to 110 nM; on rat PDE2A it was roughly 3000 nM; against human PDE5A1, greater than 10000 nM; in [3], 124 ± 8.8 nM; against Human PDE4A10, 50 to 110 nM; at human PDE1C, greater than 10000 nM. In addition, the IC50 on human PDE9A2 and against human PDE8A was greater than 10000 nM throughout. Moreover, the “Composite Z score” value at murine PDE4A1 is greater than 40; at murine PDE4B3, greater than 40; in the assay on PDE8A, −2.35; at rat PDE4A5 it was greater than 40; at human PDE7A1, greater than 40; with PDE11A, 7.74. For the same molecule, the TNFα production entry in assay [4] is recorded as “significantly reduces”. For the same molecule, the “potency in 5FOA growth assay” value in assay [5] is recorded as “significant potency at sub-micromolar concentrations”. Moreover, in assay [6], the “selectivity for PDE4 and PDE7 relative to PDE2A and PDE11A” value is “greater than 20 fold”. In [7], the “reduction of stationary phase viability” value is “approximately ten-fold”. In addition, the CLL apoptosis in the assay on CLL cells (Patient 1) stood at 87.3±0.76; in the assay with CLL cells (Patient 2) it was 58.8±3.12; in the assay with CLL cells (Patient 3) it was 39.8±1.79. For the same molecule, in assay [8], the IL-2 production result was “significantly reduces”.
